Measurements from ChEMBL document CHEMBL2440040, “Synthesis of 4″-O-desosaminyl clarithromycin derivatives and their anti-bacterial activities” (2013).
In brackets after ≈: the same amount, converted by molar mass.

Assays:
Format in all cases: functional
[1] = tested on: Streptococcus pneumoniae; assay: Antibacterial activity against erythromycin-resistant Streptococcus pneumoniae 12-6 by broth microdilution method
[2] = tested on: Streptococcus pneumoniae; assay: Antibacterial activity against erythromycin-resistant Streptococcus pneumoniae 12-5 by broth microdilution method
[3] = tested on: Streptococcus pneumoniae; assay: Antibacterial activity against erythromycin-sensitive Streptococcus pneumoniae 12-14 by broth microdilution method
How it was run: (§1)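 Strains obtained from the Institute of Medicinal Biotechnology, Academy of Medical Sciences & Peking Union Medical College. MIC determined in vitro by broth microdilution following NCCLS recommendations.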

[4] = tested on: Streptococcus pneumoniae; assay: Antibacterial activity against erythromycin-sensitive Streptococcus pneumoniae 12-10 by broth microdilution method; how it was run: as §1
[5] = tested on: Streptococcus pneumoniae; assay: Antibacterial activity against erythromycin-sensitive Streptococcus pneumoniae 12-8 by broth microdilution method; how it was run: as §1
[6] = tested on: Streptococcus pneumoniae; assay: Antibacterial activity against erythromycin-sensitive Streptococcus pneumoniae 12-4 by broth microdilution method
[7] = tested on: Streptococcus pneumoniae; assay: Antibacterial activity against erythromycin-sensitive Streptococcus pneumoniae 12-1 by broth microdilution method; how it was run: as §1
[8] = tested on: Streptococcus pyogenes; assay: Antibacterial activity against erythromycin-resistant Streptococcus pyogenes 11-2 by broth microdilution method
[9] = tested on: Streptococcus pyogenes; assay: Antibacterial activity against erythromycin-sensitive Streptococcus pyogenes ATCC 19625 by broth microdilution method; how it was run: as §1
[10] = tested on: Staphylococcus epidermidis; assay: Antibacterial activity against methicillin-resistant Staphylococcus epidermidis 12-11 by broth microdilution method
[11] = tested on: Staphylococcus epidermidis; assay: Antibacterial activity against methicillin-resistant Staphylococcus epidermidis 12-4 by broth microdilution method
[12] = tested on: Staphylococcus epidermidis; assay: Antibacterial activity against methicillin-sensitive Staphylococcus epidermidis 12-5 by broth microdilution method; how it was run: as §1
[13] = tested on: Staphylococcus epidermidis; assay: Antibacterial activity against methicillin-sensitive Staphylococcus epidermidis 11-20 by broth microdilution method; how it was run: as §1
[14] = tested on: Staphylococcus epidermidis; assay: Antibacterial activity against methicillin-sensitive Staphylococcus epidermidis ATCC 12228 by broth microdilution method; how it was run: as §1
[15] = tested on: Staphylococcus aureus; assay: Antibacterial activity against methicillin-resistant Staphylococcus aureus 12-31 by broth microdilution method
[16] = tested on: Staphylococcus aureus; assay: Antibacterial activity against methicillin-sensitive Staphylococcus aureus 12-32 by broth microdilution method; how it was run: as §1
[17] = tested on: Staphylococcus aureus; assay: Antibacterial activity against methicillin-sensitive Staphylococcus aureus ATCC 29213 by broth microdilution method; how it was run: as §1

SMILES | MIC [1] [µg/mL] | MIC [2] [µg/mL] | MIC [3] [µg/mL] | MIC [4] [µg/mL] | MIC [5] [µg/mL] | MIC [6] [µg/mL] | MIC [7] [µg/mL] | MIC [8] [µg/mL] | MIC [9] [µg/mL] | MIC [10] [µg/mL] | MIC [11] [µg/mL] | MIC [12] [µg/mL] | MIC [13] [µg/mL] | MIC [14] [µg/mL] | MIC [15] [µg/mL] | MIC [16] [µg/mL] | MIC [17] [µg/mL]
CC[C@H]1OC(=O)[C@H](C)[C@@H](O[C@H]2C[C@@](C)(OC)[C@@H](O[C@@H]3O[C@H](C)[C@@H](OCc4ccccc4)[C@H](N(C)C)[C@H]3OC(=O)c3ccccc3)[C@H](C)O2)[C@H](C)[C@@H](O[C@@H]2O[C@H](C)C[C@H](N(C)C)[C@H]2O)[C@@](C)(OC)C[C@@H](C)C(=O)[C@H](C)[C@H]2OC(=O)O[C@@]21C | > 32 | > 32 | > 32 | > 32 | 16 (≈ 14 µM) | > 32 | > 32 | > 32 | > 32 | > 32 | > 32 | > 32 | > 32 | > 32 | > 32 | > 32 | > 32
CC[C@H]1OC(=O)[C@H](C)[C@@H](O[C@H]2C[C@@](C)(OC)[C@@H](O[C@@H]3O[C@H](C)[C@@H](OCc4ccccc4)[C@H](N(C)C)[C@H]3OC(=O)c3ccccc3)[C@H](C)O2)[C@H](C)[C@@H](O[C@@H]2O[C@H](C)C[C@H](N(C)C)[C@H]2O)[C@@](C)(OC)C[C@@H](C)C(=O)[C@H](C)[C@@H](O)[C@]1(C)O | 32 (≈ 28.7 µM) | 32 (≈ 28.7 µM) | 32 (≈ 28.7 µM) | 16 (≈ 14.3 µM) | 2 (≈ 1.79 µM) | 32 (≈ 28.7 µM) | > 32 | > 32 | > 32 | > 32 | > 32 | > 32 | > 32 | > 32 | > 32 | > 32 | > 32
CC[C@H]1OC(=O)[C@H](C)[C@@H](O[C@H]2C[C@@](C)(OC)[C@@H](O[C@@H]3O[C@H](C)[C@@H](OCc4ccccc4)[C@H](N(C)C)[C@H]3O)[C@H](C)O2)[C@H](C)[C@@H](O[C@@H]2O[C@H](C)C[C@H](N(C)C)[C@H]2O)[C@@](C)(OC)C[C@@H](C)C(=O)[C@H](C)[C@@H](O)[C@]1(C)O | 32 (≈ 31.6 µM) | 32 (≈ 31.6 µM) | 32 (≈ 31.6 µM) | 32 (≈ 31.6 µM) | 32 (≈ 31.6 µM) | 32 (≈ 31.6 µM) | 32 (≈ 31.6 µM) | > 32 | 32 (≈ 31.6 µM) | > 32 | > 32 | > 32 | > 32 | > 32 | > 32 | > 32 | > 32
CC[C@H]1OC(=O)[C@H](C)[C@@H](O[C@H]2C[C@@](C)(OC)[C@@H](O[C@@H]3O[C@H](C)[C@@H](O)[C@H](N(C)C)[C@H]3OC(=O)c3ccccc3)[C@H](C)O2)[C@H](C)[C@@H](O[C@@H]2O[C@H](C)C[C@H](N(C)C)[C@H]2O)[C@@](C)(OC)C[C@@H](C)C(=O)[C@H](C)[C@@H](O)[C@]1(C)O | > 32 | 32 (≈ 31.2 µM) | 16 (≈ 15.6 µM) | 16 (≈ 15.6 µM) | 4 (≈ 3.9 µM) | 32 (≈ 31.2 µM) | > 32 | > 32 | 8 (≈ 7.8 µM) | 16 (≈ 15.6 µM) | 16 (≈ 15.6 µM) | 32 (≈ 31.2 µM) | 32 (≈ 31.2 µM) | > 32 | > 32 | > 32 | 16 (≈ 15.6 µM)
CC[C@H]1OC(=O)[C@H](C)[C@@H](O[C@H]2C[C@@](C)(OC)[C@@H](O[C@@H]3O[C@H](C)[C@@H](O)[C@H](N(C)C)[C@H]3O)[C@H](C)O2)[C@H](C)[C@@H](O[C@@H]2O[C@H](C)C[C@H](N(C)C)[C@H]2O)[C@@](C)(OC)C[C@@H](C)C(=O)[C@H](C)[C@@H](O)[C@]1(C)O | 32 (≈ 34.7 µM) | 16 (≈ 17.4 µM) | 4 (≈ 4.34 µM) | 2 (≈ 2.17 µM) | 2 (≈ 2.17 µM) | 16 (≈ 17.4 µM) | 2 (≈ 2.17 µM) | > 32 | 2 (≈ 2.17 µM) | 2 (≈ 2.17 µM) | 4 (≈ 4.34 µM) | 16 (≈ 17.4 µM) | 8 (≈ 8.68 µM) | 16 (≈ 17.4 µM) | > 32 | 16 (≈ 17.4 µM) | 4 (≈ 4.34 µM)
CC[C@H]1OC(=O)[C@H](C)[C@@H](O[C@H]2C[C@@](C)(OC)[C@@H](O[C@@H]3O[C@H](C)[C@@H](OCc4ccccc4)[C@H](N(C)C)[C@H]3O)[C@H](C)O2)[C@H](C)[C@@H](O[C@@H]2O[C@H](C)C[C@H](N(C)C)[C@H]2O)[C@@](C)(OC)C[C@@H](C)C(=O)[C@H](C)[C@H]2OC(=O)O[C@@]21C | 32 (≈ 30.8 µM) | 32 (≈ 30.8 µM) | 4 (≈ 3.86 µM) | 1 (≈ 0.964 µM) | 2 (≈ 1.93 µM) | 32 (≈ 30.8 µM) | 2 (≈ 1.93 µM) | > 32 | 2 (≈ 1.93 µM) | 16 (≈ 15.4 µM) | > 32 | 16 (≈ 15.4 µM) | 16 (≈ 15.4 µM) | > 32 | > 32 | 16 (≈ 15.4 µM) | 16 (≈ 15.4 µM)
CC[C@H]1OC(=O)[C@H](C)[C@@H](O[C@H]2C[C@@](C)(OC)[C@@H](O[C@@H]3O[C@H](C)[C@@H](O)[C@H](N(C)C)[C@H]3OC(=O)c3ccccc3)[C@H](C)O2)[C@H](C)[C@@H](O[C@@H]2O[C@H](C)C[C@H](N(C)C)[C@H]2O)[C@@](C)(OC)C[C@@H](C)C(=O)[C@H](C)[C@H]2OC(=O)O[C@@]21C | 32 (≈ 30.4 µM) | 32 (≈ 30.4 µM) | 2 (≈ 1.9 µM) | 2 (≈ 1.9 µM) | 1 (≈ 0.951 µM) | 16 (≈ 15.2 µM) | 1 (≈ 0.951 µM) | 32 (≈ 30.4 µM) | 1 (≈ 0.951 µM) | ≤ 1 | 8 (≈ 7.61 µM) | 2 (≈ 1.9 µM) | 4 (≈ 3.8 µM) | 2 (≈ 1.9 µM) | > 32 | 2 (≈ 1.9 µM) | 2 (≈ 1.9 µM)
CC[C@H]1OC(=O)[C@H](C)[C@@H](O[C@H]2C[C@@](C)(OC)[C@@H](O[C@@H]3O[C@H](C)[C@@H](O)[C@H](N(C)C)[C@H]3O)[C@H](C)O2)[C@H](C)[C@@H](O[C@@H]2O[C@H](C)C[C@H](N(C)C)[C@H]2O)[C@@](C)(OC)C[C@@H](C)C(=O)[C@H](C)[C@H]2OC(=O)O[C@@]21C | 16 (≈ 16.9 µM) | 16 (≈ 16.9 µM) | 2 (≈ 2.11 µM) | 1 (≈ 1.06 µM) | 1 (≈ 1.06 µM) | 4 (≈ 4.22 µM) | 2 (≈ 2.11 µM) | 16 (≈ 16.9 µM) | 2 (≈ 2.11 µM) | 16 (≈ 16.9 µM) | 32 (≈ 33.8 µM) | 16 (≈ 16.9 µM) | 16 (≈ 16.9 µM) | 32 (≈ 33.8 µM) | > 32 | 32 (≈ 33.8 µM) | 16 (≈ 16.9 µM)
CC[C@H]1OC(=O)[C@H](C)[C@@H](O[C@H]2C[C@@](C)(OC)[C@@H](O[C@@H]3O[C@H](C)[C@@H](O)[C@H](N(C)C)[C@H]3OC(=O)c3ccccc3)[C@H](C)O2)[C@H](C)[C@@H](O[C@@H]2O[C@H](C)C[C@H](N(C)C)[C@H]2O)[C@@](C)(OC)C[C@@H](C)C(=O)/C(C)=C/[C@]1(C)O | > 32 | > 32 | > 32 | > 32 | 16 (≈ 15.9 µM) | > 32 | 1 (≈ 0.993 µM) | > 32 | 1 (≈ 0.993 µM) | 32 (≈ 31.8 µM) | > 32 | 32 (≈ 31.8 µM) | > 32 | 32 (≈ 31.8 µM) | > 32 | > 32 | > 32
CC[C@H]1OC(=O)[C@H](C)[C@@H](O[C@H]2C[C@@](C)(OC)[C@@H](O)[C@H](C)O2)[C@H](C)[C@@H](O[C@@H]2O[C@H](C)C[C@H](N(C)C)[C@H]2O)[C@](C)(OC)C[C@@H](C)C(=O)[C@H](C)[C@@H](O)[C@]1(C)O [CLARITHROMYCIN] | > 32 | > 32 | 1 (≈ 1.34 µM) | 1 (≈ 1.34 µM) | 1 (≈ 1.34 µM) | 2 (≈ 2.67 µM) | 1 (≈ 1.34 µM) | 4 (≈ 5.35 µM) | ≤ 1 | 4 (≈ 5.35 µM) | 32 (≈ 42.8 µM) | ≤ 1 | 8 (≈ 10.7 µM) | ≤ 1 | > 32 | 4 (≈ 5.35 µM) | ≤ 1
CC[C@H]1OC(=O)[C@H](C)C(=O)[C@H](C)[C@@H](O[C@@H]2O[C@H](C)C[C@H](N(C)C)[C@H]2O)[C@](C)(OC)C[C@@H](C)C(=O)[C@H](C)[C@H]2N(CCCCn3cnc(-c4cccnc4)c3)C(=O)O[C@]12C [TELITHROMYCIN] | ≤ 2 | ≤ 2 | ≤ 2 | ≤ 2 | ≤ 2 | ≤ 2 | ≤ 2 | 2 (≈ 2.46 µM) | ≤ 2 | ≤ 2 | ≤ 2 | ≤ 2 | ≤ 2 | ≤ 2 | > 64 | ≤ 2 | ≤ 2
